From ChEMBL document CHEMBL4346672, “Antimicrobial and KPC/AmpC inhibitory activity of functionalized benzosiloxaboroles” (Eur J Med Chem, 2019)
≈ marks a conversion by molar mass, not a printed value. Calls of active or inactive are those of the source. The rule behind the calls is not given here.

Tests used:
Staphylococcus aureus [1] = assay: Antibacterial activity against Staphylococcus aureus ATCC 6538P assessed as diameter of zone inhibition measured after 18 hrs by CLSI disc diffusion method; assay type: functional
Summary of the method: (§1)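 Disc diffusion on Mueller-Hinton II agar. Compounds dissolved in DMSO. Strains stored at -80 °C and subcultured twice on tryptic soy agar before testing. Inhibition zones read after 35 °C, 18 h.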

Serratia marcescens = assay: Antibacterial activity against Serratia marcescens ATCC 13880 measured after 18 hrs by CLSI broth dilution method; assay type: functional; settings: ATCC 13880, 18 h
Summary of the method: (§2)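 Broth MIC in Mueller-Hinton II broth following CLSI, compounds dissolved in DMSO. Strains subcultured twice on tryptic soy agar before testing. Growth read after 35 °C, 18 h.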

[2] = Dissociation constant, pKa1 of compound in 0.1 M NaOH by potentiometric analysis; assay type: physicochemical
Candida albicans [3] = assay: Antifungal activity against Candida albicans ATCC 90028 assessed as decrease in fungal cell growth at 0.78 to 12.5 mg/L incubated for 24 hrs by CLSI broth dilution method; assay type: functional; settings: ATCC 90028, 24 h
Summary of the method: (§3)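 Yeast broth dilution in RPMI 1640 with 2% glucose, compounds in DMSO. Yeasts pre-grown on Sabouraud dextrose agar. Growth read after 35 °C, 24 h.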

Candida parapsilosis = assay: Antifungal activity against Candida parapsilosis ATCC 22019 assessed as decrease in fungal cell growth at 0.78 to 12.5 mg/L incubated for 24 hrs by CLSI broth dilution method; assay type: functional; settings: Lodderomyces parapsilosis, ATCC 22019, 24 h; summary of the method: as §3
Candida tropicalis = assay: Antifungal activity against Candida tropicalis IBA 171 assessed as decrease in fungal cell growth at 0.78 to 12.5 mg/L incubated for 24 hrs by CLSI broth dilution method; assay type: functional; settings: IBA 171, 24 h; summary of the method: as §3
Pichia kudriavzevii [4] = assay: Antifungal activity against Candida krusei ATCC 6258 assessed as decrease in fungal cell growth at 0.78 to 12.5 mg/L incubated for 24 hrs by CLSI broth dilution method; assay type: functional; settings: ATCC 6258, 24 h; summary of the method: as §3
Candida albicans [5] = assay: Antifungal activity against Candida albicans ATCC 90028 assessed as diameter of zone inhibition incubated for 24 hrs by CLSI disc diffusion method; assay type: functional
Summary of the method: (§4)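 Yeast disc diffusion on Mueller-Hinton agar supplemented with 2% glucose and 0.5 mg/L methylene blue. Compounds in DMSO. Yeasts subcultured on Sabouraud dextrose agar before testing. Zones read after 35 °C, 24 h.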

[6] = test system: Meyerozyma guilliermondii; assay: Antifungal activity against Candida guilliermondii IBA 155 assessed as diameter of zone inhibition incubated for 24 hrs by CLSI disc diffusion method; assay type: functional; summary of the method: as §4
Pichia kudriavzevii [7] = assay: Antifungal activity against Candida krusei ATCC 6258 assessed as diameter of zone inhibition incubated for 24 hrs by CLSI disc diffusion method; assay type: functional; summary of the method: as §4
Saccharomyces cerevisiae = assay: Antifungal activity against Saccharomyces cerevisiae ATCC 9763 diameter of zone inhibition incubated for 24 hrs by CLSI disc diffusion method; assay type: functional
Summary of the method: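 Disc-diffusion run on Mueller-Hinton II agar with 2% glucose and 0.5 mg/L methylene blue, using compounds in DMSO. Yeast was precultured on Sabouraud dextrose agar (24–48 h, 30 °C). Zones read after 24 h at 35 °C.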

Staphylococcus aureus [8] = assay: Antibacterial activity against Staphylococcus aureus ATCC 6538P measured after 18 hrs by CLSI broth dilution method; assay type: functional; summary of the method: as §2
Enterococcus faecium [9] = assay: Antibacterial activity against Enterococcus faecium ATCC 6057 measured after 18 hrs by CLSI broth dilution method; assay type: functional; settings: ATCC 6057, 18 h; summary of the method: as §2
Enterococcus faecalis = assay: Antibacterial activity against Enterococcus faecalis ATCC 29212 assessed as diameter of zone inhibition measured after 18 hrs by CLSI disc diffusion method; assay type: functional; summary of the method: as §1
Enterococcus faecium [10] = assay: Antibacterial activity against Enterococcus faecium ATCC 6057 assessed as diameter of zone inhibition measured after 18 hrs by CLSI disc diffusion method; assay type: functional; summary of the method: as §1
Bacillus subtilis = assay: Antibacterial activity against Bacillus subtilis ATCC 6633 assessed as diameter of zone inhibition measured after 18 hrs by CLSI disc diffusion method; assay type: functional; summary of the method: as §1
Escherichia coli [11] = assay: Antibacterial activity against Escherichia coli ATCC 25922 measured after 18 hrs by CLSI broth dilution method; assay type: functional; settings: ATCC 25922, 18 h; summary of the method: as §2
Proteus mirabilis [12] = assay: Antibacterial activity against Proteus mirabilis ATCC 12453 measured after 18 hrs by CLSI broth dilution method; assay type: functional; settings: ATCC 12453, 18 h; summary of the method: as §2
Enterobacter cloacae [13] = assay: Antibacterial activity against Enterobacter cloacae DSM 6234 measured after 18 hrs by CLSI broth dilution method; assay type: functional; settings: DSM 6234, 18 h; summary of the method: as §2
[14] = test system: Bordetella bronchiseptica; assay: Antibacterial activity against Bordetella bronchiseptica ATCC 4617 measured after 18 hrs by CLSI broth dilution method; assay type: functional; settings: ATCC 4617, 18 h; summary of the method: as §2
Acinetobacter baumannii [15] = assay: Antibacterial activity against Acinetobacter baumannii ATCC 19606 measured after 18 hrs by CLSI broth dilution method; assay type: functional; settings: ATCC 19606, 18 h; summary of the method: as §2
[16] = test system: Stenotrophomonas maltophilia; assay: Antibacterial activity against Stenotrophomonas maltophilia ATCC 13637 measured after 18 hrs by CLSI broth dilution method; assay type: functional; settings: ATCC 13637, 18 h; summary of the method: as §2
Escherichia coli [17] = assay: Antibacterial activity against Escherichia coli ATCC 25922 assessed as diameter of zone inhibition measured after 18 hrs by CLSI disc diffusion method; assay type: functional; summary of the method: as §1
Proteus mirabilis [18] = assay: Antibacterial activity against Proteus mirabilis ATCC 12453 assessed as diameter of zone inhibition measured after 18 hrs by CLSI disc diffusion method; assay type: functional; summary of the method: as §1
Enterobacter cloacae [19] = assay: Antibacterial activity against Enterobacter cloacae DSM 6234 assessed as diameter of zone inhibition measured after 18 hrs by CLSI disc diffusion method; assay type: functional; summary of the method: as §1
Pseudomonas aeruginosa [20] = assay: Antibacterial activity against Pseudomonas aeruginosa ATCC 27853 assessed as diameter of zone inhibition measured after 18 hrs by CLSI disc diffusion method; assay type: functional, organism-based; summary of the method: as §1
Acinetobacter baumannii [21] = assay: Antibacterial activity against Acinetobacter baumannii ATCC 19606 assessed as diameter of zone inhibition measured after 18 hrs by CLSI disc diffusion method; assay type: functional; summary of the method: as §1
[22] = test system: Stenotrophomonas maltophilia; assay: Antibacterial activity against Stenotrophomonas maltophilia ATCC 13637 assessed as diameter of zone inhibition measured after 18 hrs by CLSI disc diffusion method; assay type: functional; summary of the method: as §1
Burkholderia cepacia = assay: Antibacterial activity against Burkholderia cepacia ATCC 25416 assessed as diameter of zone inhibition measured after 18 hrs by CLSI disc diffusion method; assay type: functional; summary of the method: as §1
[23] = test system: Bordetella bronchiseptica; assay: Antibacterial activity against Bordetella bronchiseptica ATCC 4617 assessed as diameter of zone inhibition measured after 18 hrs by CLSI disc diffusion method; assay type: functional; summary of the method: as §1
Enterobacter cloacae [24] = assay: Antibacterial activity against Enterobacter cloacae DSM 6234 assessed as fold reduction of MIC in presence of efflux pump inhibitor PAbetaN incubated for 18 hrs by broth microdilution method; assay type: functional
Summary of the method: (§5)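 MICs determined with and without PAβN at 50 mg/L in Mueller-Hinton broth containing 1 mM MgSO₄. 2-fold serial dilutions per CLSI. Fold change taken from the paired MICs after 35 °C, 18 h.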

Pseudomonas aeruginosa [25] = assay: Antibacterial activity against Pseudomonas aeruginosa ATCC 27853 assessed as fold reduction of MIC in presence of efflux pump inhibitor PAbetaN incubated for 18 hrs microdilution method; assay type: functional; summary of the method: as §5
[26] = test system: Stenotrophomonas maltophilia; assay: Antibacterial activity against Stenotrophomonas maltophilia ATCC 13637 assessed as fold reduction of MIC in presence of efflux pump inhibitor PAbetaN incubated for 18 hrs by broth microdilution method; assay type: functional; summary of the method: as §5

Compound | diameter of the inhibition zone (DIZ) (Staphylococcus aureus [1]) [mm] | MIC (Serratia marcescens) [µg/mL] | pKa [2] | MIC (Candida albicans [3]) [µg/mL] | MIC (Candida parapsilosis) [µg/mL] | MIC (Candida tropicalis) [µg/mL] | MIC (Pichia kudriavzevii [4]) [µg/mL] | diameter of the inhibition zone (DIZ) (Candida albicans [5]) | diameter of the inhibition zone (DIZ) [6] | diameter of the inhibition zone (DIZ) (Pichia kudriavzevii [7]) | diameter of the inhibition zone (DIZ) (Saccharomyces cerevisiae) | MIC (Staphylococcus aureus [8]) [µg/mL] | MIC (Enterococcus faecium [9]) [µg/mL] | diameter of the inhibition zone (DIZ) (Enterococcus faecalis) | diameter of the inhibition zone (DIZ) (Enterococcus faecium [10]) | diameter of the inhibition zone (DIZ) (Bacillus subtilis) [mm] | MIC (Escherichia coli [11]) [µg/mL] | MIC (Proteus mirabilis [12]) [µg/mL] | MIC (Enterobacter cloacae [13]) [µg/mL] | MIC [14] [µg/mL] | further results
C[Si]1(C)OB(O)c2ccc(F)cc21 | 29 | > 400 | 7.3 | 25 (≈ 128 µM) | 25 (≈ 128 µM) | 12.5 (≈ 63.8 µM) | 12.5 (≈ 63.8 µM) | 13 mm | 15 mm | 11 mm | 46 mm | 50 (≈ 255 µM) | 200 (≈ 1020 µM) | inactive | inactive | 14 | 400 (≈ 2040 µM) | > 400 | > 400 | > 400 | MIC (Acinetobacter baumannii [15]): 200 µg/mL (≈ 1020 µM); MIC [16]: 200 µg/mL (≈ 1020 µM); diameter of the inhibition zone (DIZ) (Escherichia coli [17]): inactive; diameter of the inhibition zone (DIZ) (Proteus mirabilis [18]): inactive; diameter of the inhibition zone (DIZ) (Enterobacter cloacae [19]): inactive; diameter of the inhibition zone (DIZ) (Pseudomonas aeruginosa [20]): inactive; diameter of the inhibition zone (DIZ) (Acinetobacter baumannii [21]): inactive; diameter of the inhibition zone (DIZ) [22]: 12 mm; diameter of the inhibition zone (DIZ) (Burkholderia cepacia): inactive; diameter of the inhibition zone (DIZ) [23]: inactive; fold change (FC) (Enterobacter cloacae [24]): 32; fold change (FC) (Pseudomonas aeruginosa [25]): 16; fold change (FC) [26]: 8
C[Si]1(C)OB(O)c2c(F)c(F)c(F)c(F)c21 | 17 | > 400 | 4.7 | 200 (≈ 800 µM) | 50 (≈ 200 µM) | 1.56 (≈ 6.24 µM) | 200 (≈ 800 µM) | 15 mm | 14 mm | 13 mm | 35 mm | 25 (≈ 100 µM) | 200 (≈ 800 µM) | 11 mm | 11 mm | 20 | > 400 | 400 (≈ 1600 µM) | > 400 | 100 (≈ 400 µM) | MIC (Acinetobacter baumannii [15]): 400 µg/mL (≈ 1600 µM); MIC [16]: 400 µg/mL (≈ 1600 µM); diameter of the inhibition zone (DIZ) (Escherichia coli [17]): 18 mm; diameter of the inhibition zone (DIZ) (Proteus mirabilis [18]): 11 mm; diameter of the inhibition zone (DIZ) (Enterobacter cloacae [19]): inactive; diameter of the inhibition zone (DIZ) (Pseudomonas aeruginosa [20]): inactive; diameter of the inhibition zone (DIZ) (Acinetobacter baumannii [21]): 12 mm; diameter of the inhibition zone (DIZ) [22]: 25 mm; diameter of the inhibition zone (DIZ) (Burkholderia cepacia): inactive; diameter of the inhibition zone (DIZ) [23]: 15 mm; fold change (FC) (Enterobacter cloacae [24]): 32; fold change (FC) (Pseudomonas aeruginosa [25]): 16; fold change (FC) [26]: 16
C[Si]1(C)OB(O)c2c(F)c3c(c(F)c21)B(O)OC3 | 30 | 400 (≈ 1480 µM) | 4.7 | > 400 | > 400 | > 400 | > 400 | inactive | inactive | inactive | inactive | 6.25 (≈ 23.2 µM) | 25 (≈ 92.6 µM) | 28 mm | 28 mm | 29 | 200 (≈ 741 µM) | 200 (≈ 741 µM) | 200 (≈ 741 µM) | 100 (≈ 371 µM) | MIC (Acinetobacter baumannii [15]): 400 µg/mL (≈ 1480 µM); MIC [16]: 50 µg/mL (≈ 185 µM); diameter of the inhibition zone (DIZ) (Escherichia coli [17]): inactive; diameter of the inhibition zone (DIZ) (Proteus mirabilis [18]): inactive; diameter of the inhibition zone (DIZ) (Enterobacter cloacae [19]): 17 mm; diameter of the inhibition zone (DIZ) (Pseudomonas aeruginosa [20]): inactive; diameter of the inhibition zone (DIZ) (Acinetobacter baumannii [21]): 15 mm; diameter of the inhibition zone (DIZ) [22]: 15 mm; diameter of the inhibition zone (DIZ) (Burkholderia cepacia): 23 mm; diameter of the inhibition zone (DIZ) [23]: inactive; fold change (FC) (Enterobacter cloacae [24]): 8; fold change (FC) (Pseudomonas aeruginosa [25]): 8; fold change (FC) [26]: 8
